Tests used:
[1] = biological target: Human immunodeficiency virus type 1 reverse transcriptase (Human immunodeficiency virus 1, UniProt Q72547); test: Inhibition of wild type HIV-1 NL4-3 reverse transcriptase using random mRNA as template and GADPH as primer measured at 42 degreeC for 5 mins, 95 degreeC for 10sec and 60 degreeC for 60 sec by qRT-PCR analysis
[2] = biological target: Human immunodeficiency virus type 1 protease (Human immunodeficiency virus 1, UniProt Q72874); test: Inhibition of wild type HIV1 protease expressed in Escherichia coli using Arg-Glu (EDANS)-Ser-Gln-Asn-Tyr-Pro-Ile-Val-Gln-Lys(DABCYL)-Arg as substrate preincubated for 20 to 30 mins followed by substrate addition and measured for 10 mins by FRET assay
Method in brief: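 Recombinant HIV-1 PR was expressed in E. coli and purified. It was mixed with inhibitor (DMSO stock) for 20–30 min at room temperature before addition of the EDANS/DABCYL-labelled peptide. Buffer: 0.1 M sodium acetate, 1 M NaCl, 1 mM EDTA, 1 mM DTT, 2% DMSO, 1 mg/mL BSA, pH 4.7. Triplicate; mean of three independent experiments.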

[3] = tested on: Human immunodeficiency virus 1; test: (§1) Antiviral activity against HIV1 NL4-3 Env-deficient VSV-G pseudotyped virus infected in human SUP-T1 cells assessed as inhibition of late stage viral production when host cells were infected with compound pretreated viral particles measured after 48 hrs by luciferase assay; assay type: functional, organism-based; details: Human immunodeficiency virus 1, NL4-3, SUP-T1
Method in brief: (§2)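 Late-stage assay: VSV-G pseudotyped HIV-1 was made by co-transfecting 293T cells with pNL4-3-E⁻R⁻ (or DRV-resistant variants) plus pHCMV-G. Inhibitors in DMSO were added to the medium 5 h post-transfection. After 48 h at 37 °C, supernatant virus infected SupT1 cells for 48 h, and luciferase was read in the newly infected cells. Quintuplicate; inhibition at one fixed concentration and EC50.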

[4] = tested on: Human immunodeficiency virus 1; test: as §1, with “particles at 10 uM” for “particles”, “assay relative to control” for “assay”; assay type: functional; details: Human immunodeficiency virus 1, NL4-3, SUP-T1; method in brief: as §2
[5] = tested on: Human immunodeficiency virus 1; test: Antiviral activity against HIV1 NL4-3 VSV-G pseudotyped virus infected in human SUP-T1 cells assessed as inhibition of early stage viral production measured after 48 hrs by luciferase assay; assay type: functional, organism-based; details: Human immunodeficiency virus 1, NL4-3, SUP-T1, 48 h
Method in brief: (§3)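 Early-stage assay: SupT1 cells (1 × 10⁵/mL) were infected with VSV-G-pseudotyped HIV-1(NL4-3), and compounds were added afterward, with final DMSO held at 1% (v/v). After 48 h the cells were lysed and firefly luciferase activity was measured. Quintuplicate; inhibition at one fixed concentration and EC50.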

[6] = tested on: Human immunodeficiency virus 1; test: Antiviral activity against HIV1 NL4-3 VSV-G pseudotyped virus infected in human SUP-T1 cells assessed as inhibition of early stage viral production at 10 uM measured after 48 hrs by luciferase assay relative to control; assay type: functional; details: Human immunodeficiency virus 1, NL4-3, SUP-T1; method in brief: as §3
[7] = Ratio of antiviral activity against HIV1 NL4-3 Env-deficient VSV-G pseudotyped virus infected in human SUP-T1 cells assessed as inhibition of late stage viral production when host cells were infected with compound pretreated viral particles to antiviral activity against HIV1 NL4-3 VSV-G pseudotyped virus infected in human SUP-T1 cells assessed as inhibition of early stage viral production; assay type: functional, Human immunodeficiency virus 1
Method in brief: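 Ratio taken from single-round VSV-G pseudotyped HIV-1(NL4-3) luciferase assays in SupT1 cells (quintuplicate). It is late-stage inhibition (compound given to producer 293T cells after transfection) divided by early-stage inhibition (compound added after SupT1 infection), or the reverse.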

Row | Structure (SMILES) | IC50 [1] [nM] | IC50 [2] [nM] | EC50 [3] [nM] | inhibition at 10 µM [4] [%] | EC50 [5] [nM] | inhibition at 10 µM [6] [%] | Ratio [7]
1 | COc1cc(CCC(=O)N[C@@H](Cc2ccccc2)[C@H](O)CN(CC(C)C)S(=O)(=O)c2ccc(SC)cc2)ccc1O | 3.5 | 7.73 | – | – | – | – | –
2 | COc1cc(/C=C/C(=O)N[C@@H](Cc2ccccc2)[C@H](O)CN(CC(C)C)S(=O)(=O)c2ccc(SC)cc2)cc(OC)c1O | 51.5 | 65.1 | – | – | – | – | –
3 | COc1ccc(S(=O)(=O)N(C[C@@H](O)[C@H](Cc2ccccc2)NC(=O)CCc2ccc(O)c(OC)c2)C2CC2)cc1 | 285 | 32.5 | – | – | – | – | –
4 | COc1ccc(S(=O)(=O)N(CC(C)C)C[C@@H](O)[C@H](Cc2ccccc2)NC(=O)CCc2ccc(O)c(O)c2)cn1 | 2.5 | 0.081 | – | – | – | – | –
5 | CSc1ccc(S(=O)(=O)N(CC(C)C)C[C@@H](O)[C@H](Cc2ccccc2)NC(=O)/C=C/c2ccc(O)c(O)c2)cc1 | 21.5 | 16.2 | – | – | – | – | –
6 | COc1ccc(S(=O)(=O)N(CC(C)C)C[C@@H](O)[C@H](Cc2ccccc2)NC(=O)/C=C/c2cc(OC)c(O)c(OC)c2)cc1 | 125 | 13.1 | – | – | – | – | –
7 | COc1ccc(S(=O)(=O)N(CC(C)C)C[C@@H](O)[C@H](Cc2ccccc2)NC(=O)/C=C/c2ccc(O)c(O)c2)cc1 | 40.8 | 0.16 | – | – | – | – | –
8 | CCCN(C[C@@H](O)[C@H](Cc1ccccc1)NC(=O)CCc1ccc(O)c(OC)c1)S(=O)(=O)c1ccc(OC)cc1 | 234 | 1.7 | – | – | – | – | –
9 | COc1ccc(S(=O)(=O)N(C[C@@H](O)[C@H](Cc2ccccc2)NC(=O)CCc2ccc(O)c(OC)c2)C(C)C)cc1 | 40.5 | 9.56 | – | – | – | – | –
10 | CSc1ccc(S(=O)(=O)N(CC(C)C)C[C@@H](O)[C@H](Cc2ccccc2)NC(=O)CCc2ccc(O)c(O)c2)cc1 | 0.43 | 2.02 | 2310 | 97 | 8320 | 68 | 1.43
11 | COc1ccc(S(=O)(=O)N(CC(C)C)C[C@@H](O)[C@H](Cc2ccccc2)NC(=O)CCc2cc(OC)c(O)cc2OC)cn1 | 2.97 | 42.2 | – | – | – | – | –
12 | COc1ccc(S(=O)(=O)N(C[C@@H](O)[C@H](Cc2ccccc2)NC(=O)/C=C/c2ccc(O)c(O)c2)C2CC2)cc1 | 31.5 | 19.5 | – | – | – | – | –
13 | COc1ccc(S(=O)(=O)N(CC(C)C)C[C@@H](O)[C@H](Cc2ccccc2)NC(=O)/C=C/c2ccc(O)c(OC)c2)cn1 | 124 | 2.42 | – | – | – | – | –
14 | CC(C)CN(C[C@@H](O)[C@H](Cc1ccccc1)NC(=O)CCc1ccc(O)c(O)c1)S(=O)(=O)c1ccc(N)cc1 | 9.5 | 0.56 | – | – | – | – | –
15 | COc1cc(/C=C/C(=O)N[C@@H](Cc2ccccc2)[C@H](O)CN(CC(C)C)S(=O)(=O)c2ccc(N)cc2)cc(OC)c1O | 1.5 | 144 | 37400 | 30 | 68000 | 14 | 2.14
16 | COc1ccc(S(=O)(=O)N(C[C@@H](O)[C@H](Cc2ccccc2)NC(=O)/C=C/c2cc(OC)c(O)c(OC)c2)C2CC2)cc1 | 33.5 | 294 | – | – | – | – | –
17 | CCCN(C[C@@H](O)[C@H](Cc1ccccc1)NC(=O)/C=C/c1cc(OC)c(O)c(OC)c1)S(=O)(=O)c1ccc(OC)cc1 | 90.5 | 36.7 | – | – | – | – | –
18 | COc1ccc(S(=O)(=O)N(CC(C)C)C[C@@H](O)[C@H](Cc2ccccc2)NC(=O)CCc2ccc(O)c(OC)c2)cc1 | 206 | 1.1 | – | – | – | – | –
19 | CCCN(C[C@@H](O)[C@H](Cc1ccccc1)NC(=O)/C=C/c1ccc(O)c(OC)c1)S(=O)(=O)c1ccc(OC)cc1 | 106 | 24.1 | – | – | – | – | –
20 | COc1ccc(S(=O)(=O)N(CC(C)C)C[C@@H](O)[C@H](Cc2ccccc2)NC(=O)CCc2ccc(O)c(O)c2)cc1 | 3.5 | 0.39 | – | – | – | – | –
21 | CCCN(C[C@@H](O)[C@H](Cc1ccccc1)NC(=O)/C=C/c1ccc(O)c(O)c1)S(=O)(=O)c1ccc(OC)cc1 | 53.5 | 2.55 | – | – | – | – | –
22 | O=C1Nc2ccc(Cl)cc2[C@@](C#CC2CC2)(C(F)(F)F)O1 [EFAVIRENZ] | – | – | – | 15 | – | 85 | –

Reference: ChEMBL document CHEMBL4825676, “Design and biological evaluation of cinnamic and phenylpropionic amide derivatives as novel dual inhibitors of HIV-1 protease and reverse transcriptase” (Eur J Med Chem, 2021)
